Tests used:
Staphylococcus aureus = assay: Antibacterial activity against Staphylococcus aureus ATCC 9144 incubated for 48 hrs and measured by broth microdilution assay; format: functional
Procedure, shortened: (§1)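 MICs in µg/mL were measured against the reference strains S. aureus ATCC 9144, B. subtilis 168, E. coli ATCC 25922 and P. aeruginosa ATCC 27853. Compounds were tested as di-TFA salts.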

Bacillus subtilis = assay: Antibacterial activity against Bacillus subtilis 168 incubated for 48 hrs and measured by broth microdilution assay; format: functional; procedure, shortened: as §1
Escherichia coli = assay: Antibacterial activity against Escherichia coli ATCC 25922 incubated for 48 hrs and measured by broth microdilution assay; format: functional; procedure, shortened: as §1
Pseudomonas aeruginosa = assay: Antibacterial activity against Pseudomonas aeruginosa ATCC 27853 incubated for 48 hrs and measured by broth microdilution assay; format: functional; procedure, shortened: as §1
[1] = (§2) Hemolytic activity in human RBC measured after 1 hr by microplate reader method; format: toxicity, cell-based, Erythrocyte; conditions: human, human red blood cells (erythrocytes)
Procedure, shortened: (§3)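 Human red blood cell lysis was used as the cytotoxicity read-out, expressed as EC50 in µg/mL. The highest concentration tested was 500 µM. Compounds were tested as di-TFA salts.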

[2] = Selectivity index, ratio HC50 for hemolytic activity in human RBC to MIC for antibacterial activity against Staphylococcus aureus ATCC 9144; format: toxicity; conditions: human red blood cells (erythrocytes)
Procedure, shortened: (§4)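 SI is the ratio of RBC lysis EC50 to MIC for each reference strain.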

[3] = Selectivity index, ratio HC50 for hemolytic activity in human RBC to MIC for antibacterial activity against Bacillus subtilis 168; format: toxicity; conditions: human red blood cells (erythrocytes); procedure, shortened: as §4
[4] = Solubility in pure water; format: physicochemical
[5] = Selectivity index, ratio HC50 for hemolytic activity in human RBC to MIC for antibacterial activity against Escherichia coli ATCC 25922; format: toxicity; conditions: human red blood cells (erythrocytes); procedure, shortened: as §4
[6] = Selectivity index, ratio HC50 for hemolytic activity in human RBC to MIC for antibacterial activity against Pseudomonas aeruginosa ATCC 27853; format: toxicity; conditions: human red blood cells (erythrocytes); procedure, shortened: as §4
Erythrocyte = assay: as §2; format: toxicity, cell-based; conditions: erythrocyte; procedure, shortened: as §3

SMILES | MIC (Staphylococcus aureus) [µg/mL] | MIC (Bacillus subtilis) [µg/mL] | MIC (Escherichia coli) [µg/mL] | MIC (Pseudomonas aeruginosa) [µg/mL] | EC50 at 1 h [1] [µg/mL] | selectivity ratio [2] | selectivity ratio [3] | solubility [4] [µg/mL] | selectivity ratio [5] | selectivity ratio [6] | EC50 (Erythrocyte) [µg/mL]
C[N+](C)(C)CCCCN1C(=O)N(CCCC[N+](C)(C)C)C(=O)C(Cc2cc(Br)cc(Br)c2)(Cc2cc(Br)cc(Br)c2)C1=O.O=C([O-])C(F)(F)F.O=C([O-])C(F)(F)F | 4 | 8 | 128 | 256 | > 539 | > 135 | > 67 | – | – | – | –
N=C(N)NCCCN1C(=O)N(CCCNC(=N)N)C(=O)C(Cc2ccc(Br)c(Cl)c2)(Cc2ccc(Br)c(Cl)c2)C1=O.O=C(O)C(F)(F)F.O=C(O)C(F)(F)F | 2 | 2 | 8 | 32 | 348 | – | – | < 1000 | – | – | –
N=C(N)NCCCCN1C(=O)N(CCCCNC(=N)N)C(=O)C(Cc2cc(Br)cc(Br)c2)(Cc2cc(Br)cc(Br)c2)C1=O.O=C(O)C(F)(F)F.O=C(O)C(F)(F)F | 2 | 2 | 2 | 8 | 62 | 32 | 32 | – | 32 | 8 | –
Cl.Cl.N=C(N)NCCCN1C(=O)N(CCCNC(=N)N)C(=O)C(Cc2cc(C(F)(F)F)cc(C(F)(F)F)c2)(Cc2cc(C(F)(F)F)cc(C(F)(F)F)c2)C1=O | 2 | – | 8 | – | – | – | – | ≤ 1000 | – | – | 118
NCCCN1C(=O)N(CCCN)C(=O)C(Cc2cc(C(F)(F)F)cc(C(F)(F)F)c2)(Cc2cc(C(F)(F)F)cc(C(F)(F)F)c2)C1=O.O=C(O)C(F)(F)F.O=C(O)C(F)(F)F | 8 | 4 | 8 | 8 | 176 | 23 | 46 | < 1000 | 23 | 23 | –
Cl.Cl.N=C(N)NCCCN1C(=O)N(CCCNC(=N)N)C(=O)C(Cc2ccc(Br)c(Cl)c2)(Cc2ccc(Br)c(Cl)c2)C1=O | 0.5 | – | 8 | – | – | – | – | < 1000 | – | – | 291
CC(C)(C)c1ccc(CC2(Cc3cc(Br)cc(Br)c3)C(=O)N(CCCNC(=N)N)C(=O)N(CCCNC(=N)N)C2=O)cc1.O=C(O)C(F)(F)F.O=C(O)C(F)(F)F (centres undefined) | 1 | 1 | 2 | 16 | 169 | 169 | 169 | – | 85 | 11 | –
N=C(N)NCCCN1C(=O)N(CCCNC(=N)N)C(=O)C(Cc2ccc3cc(Br)ccc3n2)(Cc2ccc3cc(Br)ccc3n2)C1=O.O=C(O)C(F)(F)F.O=C(O)C(F)(F)F | 8 | 4 | 64 | > 128 | > 497 | > 62 | > 124 | – | – | – | –
NCCCCN1C(=O)N(CCCCN)C(=O)C(Cc2cc(Br)cc(Br)c2)(Cc2cc(Br)cc(Br)c2)C1=O.O=C(O)C(F)(F)F.O=C(O)C(F)(F)F | 4 | 2 | 4 | 8 | 79 | 20 | 40 | – | 20 | 10 | –
Cl.Cl.NCCCN1C(=O)N(CCCN)C(=O)C(Cc2ccc(Br)c(Cl)c2)(Cc2ccc(Br)c(Cl)c2)C1=O | 8 | – | 8 | – | – | – | – | ≤ 1000 | – | – | 271
Cl.Cl.NCCCN1C(=O)N(CCCN)C(=O)C(Cc2cc(C(F)(F)F)cc(C(F)(F)F)c2)(Cc2cc(C(F)(F)F)cc(C(F)(F)F)c2)C1=O | 8 | – | 8 | – | – | – | – | ≤ 1000 | – | – | 224
N[C@H]1CC[C@H](N2C(=O)N([C@H]3CC[C@H](N)CC3)C(=O)C(Cc3cc(Br)cc(Br)c3)(Cc3cc(Br)cc(Br)c3)C2=O)CC1.O=C(O)C(F)(F)F.O=C(O)C(F)(F)F | 2 | 2 | 2 | 4 | 16 | – | – | – | – | – | –
N=C(N)NCCCCN1C(=O)N(CCCCNC(=N)N)C(=O)C(Cc2cc(Br)c(Br)cc2Br)(Cc2cc(Br)c(Br)cc2Br)C1=O.O=C(O)C(F)(F)F.O=C(O)C(F)(F)F | 4 | 4 | 4 | 8 | 32 | – | – | – | – | – | –
N=C(N)NCCCCN1C(=O)N(CCCCNC(=N)N)C(=O)C(Cc2ccc3ccccc3n2)(Cc2ccc3ccccc3n2)C1=O.O=C(O)C(F)(F)F.O=C(O)C(F)(F)F | 8 | 16 | 128 | > 256 | > 432 | – | – | – | – | – | –
NCCCCN1C(=O)N(CCCCN)C(=O)C(Cc2ccc(Br)c3ccccc23)(Cc2ccc(Br)c3ccccc23)C1=O.O=C(O)C(F)(F)F.O=C(O)C(F)(F)F | 2 | 2 | 4 | 4 | 27 | – | – | – | – | – | –
N=C(N)NCCCN1C(=O)N(CCCNC(=N)N)C(=O)C(Cc2ccc(Br)c3ccccc23)(Cc2ccc(Br)c3ccccc23)C1=O.O=C(O)C(F)(F)F.O=C(O)C(F)(F)F | 2 | 2 | 4 | 8 | 61 | – | – | – | – | – | –
N=C(N)NCCCN1C(=O)N(CCCNC(=N)N)C(=O)C(Cc2ccc(C(F)(F)F)cc2)(Cc2ccc(C(F)(F)F)cc2)C1=O.O=C(O)C(F)(F)F.O=C(O)C(F)(F)F | 8 | 4 | 128 | 256 | > 435 | > 54 | > 109 | – | – | – | –
NCCN1C(=O)N(CCN)C(=O)C(Cc2cc(Br)cc(Br)c2)(Cc2cc(Br)cc(Br)c2)C1=O.O=C(O)C(F)(F)F.O=C(O)C(F)(F)F | 4 | 4 | 4 | 8 | 39 | – | – | – | – | – | –
N=C(N)NCCCN1C(=O)N(CCCNC(=N)N)C(=O)C(Cc2cc(Br)cc(Br)c2)(Cc2cc(Br)cc(Br)c2)C1=O.O=C(O)C(F)(F)F.O=C(O)C(F)(F)F | 2 | 2 | 4 | 8 | 187 | 93 | 93 | – | 47 | 23 | –
O=C([O-])C(F)(F)F.O=C([O-])C(F)(F)F.O=C1N(CCCC[n+]2ccccc2)C(=O)C(Cc2cc(Br)cc(Br)c2)(Cc2cc(Br)cc(Br)c2)C(=O)N1CCCC[n+]1ccccc1 | 2 | 4 | 8 | 128 | > 559 | > 280 | > 140 | – | > 70 | – | –
N=C(N)NCCCCN1C(=O)N(CCCCNC(=N)N)C(=O)C(Cc2cc(Br)cc(Br)c2)(Cc2ccc3ccccc3n2)C1=O.O=C(O)C(F)(F)F.O=C(O)C(F)(F)F (centres undefined) | 2 | 4 | 32 | 32 | 450 | 225 | 113 | – | – | – | –
NCCCN1C(=O)N(CCCN)C(=O)C(Cc2ccc(Br)c(Cl)c2)(Cc2ccc(Br)c(Cl)c2)C1=O.O=C(O)C(F)(F)F.O=C(O)C(F)(F)F | 8 | 4 | 8 | 16 | 323 | 40 | 81 | < 1000 | 40 | 20 | –
N=C(N)NCCCCN1C(=O)N(CCCCNC(=N)N)C(=O)C(Cc2cc(Br)cc(Br)c2)(Cc2ccc(Br)c3ccccc23)C1=O.O=C(O)C(F)(F)F.O=C(O)C(F)(F)F (centres undefined) | 1 | 4 | 4 | 8 | 58 | – | – | – | – | – | –
NCCCCN1C(=O)N(CCCCN)C(=O)C(Cc2ccc3ccccc3n2)(Cc2ccc3ccccc3n2)C1=O.O=C(O)C(F)(F)F.O=C(O)C(F)(F)F | 256 | 64 | > 256 | > 256 | > 390 | – | – | – | – | – | –
NCCCN1C(=O)N(CCCN)C(=O)C(Cc2cc(Br)cc(Br)c2)(Cc2cc(Br)cc(Br)c2)C1=O.O=C(O)C(F)(F)F.O=C(O)C(F)(F)F | 4 | 4 | 8 | 8 | 99 | – | – | – | – | – | –
CCCCCCC1(Cc2cc(Br)cc(Br)c2)C(=O)N(CCCCN)C(=O)N(CCCCN)C1=O.O=C(O)C(F)(F)F.O=C(O)C(F)(F)F | 4 | 4 | 16 | 16 | 144 | – | – | – | – | – | –
NCCCCN1C(=O)N(CCCCN)C(=O)C(Cc2c(Br)cc(Br)cc2Br)(Cc2c(Br)cc(Br)cc2Br)C1=O.O=C(O)C(F)(F)F.O=C(O)C(F)(F)F | 2 | 2 | 4 | 4 | 30 | – | – | – | – | – | –
NCCCN1C(=O)N(CCCN)C(=O)C(Cc2ccc(Br)c3ccccc23)(Cc2ccc(Br)c3ccccc23)C1=O.O=C(O)C(F)(F)F.O=C(O)C(F)(F)F | 2 | 2 | 4 | 4 | 23 | – | – | – | – | – | –
NCCCCCN1C(=O)N(CCCCCN)C(=O)C(Cc2cc(Br)cc(Br)c2)(Cc2cc(Br)cc(Br)c2)C1=O.O=C(O)C(F)(F)F.O=C(O)C(F)(F)F | 4 | 4 | 8 | 8 | 24 | – | – | – | – | – | –

Source: ChEMBL document CHEMBL5108036, “A concise SAR-analysis of antimicrobial cationic amphipathic barbiturates for an improved activity-toxicity profile” (Eur J Med Chem, 2022)
